In the RNAGym collection of RNA variant scans (doi:10.1126/science.aae0568):
Fewer inactive variants are shown than the library holds.

B1: tRNA (parent)
chain: GUUCCGUUGGCGUAAUGGUAACGCGUCUCCCUCCUAAGGAGAAGACUGCGGGUUCGAGUCCCGUACGGAACG

Variants of: B1
Assay: yeast fitness relative to wild type (ratio to wild type); higher = fitter; tRNA-Arg(CCU), competitive growth, 37 C, YPD
Procedure, shortened: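 For this measurement, the tRNA-Arg(CCU) gene was varied by chemical synthesis at a 3% per-site mutation rate across 69 sites, and each variant was placed at the native genomic locus in Saccharomyces cerevisiae. The pooled strains went through a 24-hour competition in YPD at 37°C in six parallel replicates, with amplicons from start and end populations read by 100-nucleotide paired-end sequencing. Darwinian fitness relative to wild type followed from the change in each genotype's frequency. Genotypes needed ≥ 100 starting reads, and estimates < 0.5 were set to 0.5.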

Row | Variant | yeast fitness
1 | C29U C33G A40C A57G | ≤ 0.5
2 | C30A A45C C46U A57C | ≤ 0.5
3 | C29U C33A C34U C46G C66U | 0.56
4 | C30A G41C A45G G67C | ≤ 0.5
5 | C30A C34G C60A U64A | 0.541
6 | C30A A37G C55U A57G U64A | ≤ 0.5
7 | C29U C33U C61G | ≤ 0.5
8 | C30A C34U G58C | ≤ 0.5
9 | C29U U32A C33U G67U A70G | ≤ 0.5
10 | C30G A37C G38A A40U A45G | ≤ 0.5
11 | C30A A36U A42G | ≤ 0.5
12 | C30G A37U G38A A57C A65C | ≤ 0.5
13 | C30A C62A | 0.589
14 | C29U A40U G56C A69C | 0.519
15 | C29U C31U A57C C62U | 0.558
16 | C30A C61U C62A A70G | ≤ 0.5
17 | C29U C61A | 0.611
18 | C29U C61G | 0.658
19 | C29U U35C A37C A65G C66A | ≤ 0.5
20 | C29U C31U U59C C66U A70C | 0.55
21 | C30A C31A G38A C49U G52A C66U | ≤ 0.5
22 | C30A U59C | 0.863
23 | C30A C33U | 0.738
24 | C30A A42G | 0.809

Row | Variant | yeast fitness
25 | C30A A42C G56A A57U | 0.558
26 | C29U C62G | 0.656
27 | C29U C62U | 0.763
28 | C29U C31G G44C | ≤ 0.5
29 | C30G A65U | 0.589
30 | C30G A65C | 0.68
31 | C30A G39C A57G | ≤ 0.5
32 | C30A C49U A69U | 0.682
33 | C30G A42C G56A | ≤ 0.5
34 | C30A A57U C61U A69G | ≤ 0.5
35 | C30A C61A | 0.721
36 | C30A C61G | 0.651
37 | C30A U32A U35G G67A | ≤ 0.5
38 | C30A C31G C49A C60U G67A | 0.526
39 | C29U A45U U54A | ≤ 0.5
40 | C30A C55G A57C C62G G68C | 0.513
41 | C29U G48C G52A A69U | ≤ 0.5
42 | C29U C55U C66U | 0.58
43 | C29U G48C G50A | ≤ 0.5
44 | C29U U53C | 0.843
45 | C30A G50A | 0.677
46 | C29U C55G | 0.614
47 | C29U A36U C66U G67A | 0.527
48 | C29U A57G | 0.908

Row | Variant | yeast fitness
49 | C30G A37U U47C C60A | 0.68
50 | C29U A45C G67A | 0.536
51 | C30G A40G G52C A57C C60U A70C | ≤ 0.5
52 | C30A G48A | 1.06
53 | C30G A43G | 0.589
54 | C30A A36U G38C C66A | 0.577
55 | C30A C49G | 0.798
56 | C30A C49U | 0.898
57 | C29U C30U C31G C34G A37C A45G | ≤ 0.5
58 | C29U U59A | 0.701
59 | C29U U59C | 0.868
60 | C30A A42G G50A C62U | ≤ 0.5
61 | C30A A40G A65G | 0.967
62 | C30G A43C C60G | ≤ 0.5
63 | C29U A36G A40U G56C A69C | ≤ 0.5
64 | C30A U35A | 0.569
65 | C29U G67A A70U | 0.52
66 | C29U G58A | 1.02
67 | C30A A57G | 0.74
68 | C29U C31U U54G | 0.522
69 | C29U C31G A37C G50A | ≤ 0.5
70 | C30A C62U A70U | 0.709
71 | C29U G51A G56A G63C | 0.528
72 | C30A A37C C60A G67C | ≤ 0.5

Row | Variant | yeast fitness
73 | C30G A36G U53A G68A | ≤ 0.5
74 | C30A G63U U64A | ≤ 0.5
75 | C29U U35C A65U | ≤ 0.5
76 | C30A C55U | 0.686
77 | C30A C55G | 0.596
78 | C30A C49A A57U A70G | 0.509
79 | C30A G50A A69C | 0.675
80 | C29U C49G | 0.739
81 | C30A U59G A69G | 0.599
82 | C29U C33A C34U C46G G52C | ≤ 0.5
83 | C30G A36G A57U A65U | 0.555
84 | C29U C34G C55U C61G | 0.508
85 | C30G A42U C61A | 0.639
86 | C29U U35C C61G | 0.672
87 | C29U A43U C46A | 0.76
88 | C30A G44A A45C | ≤ 0.5
89 | C30G A40C C55A G58C A65U A70U | 0.769
90 | C29U C49U U59A | ≤ 0.5
91 | C30A C31U A45C C49U C55G | ≤ 0.5
92 | C30A C46A G56A A69U | ≤ 0.5
93 | C30A A43G A69U | 0.618
94 | C30A A45U C49A G63U A70U | 0.523
95 | C29U A37G C49U | 0.613
96 | C30A G41A A42C G50C A70G | ≤ 0.5

Row | Variant | yeast fitness
97 | C29U C61G A65U | ≤ 0.5
98 | C30A G68A A69C | 0.629
99 | C29U A42C A45C G50A | ≤ 0.5
100 | C29U C31G C33A | 0.648
101 | C30A G38A C55A A65C | 0.58
102 | C30A A57G A70U | 0.765
103 | C30G A37G A40C C55A G58C A65U A70U | 0.542
104 | C30G A36C C49A C55A G63C A69C | 0.608
105 | C30A C31G | 1
106 | C30A C31A | 0.611
107 | C29U G50C C60A | ≤ 0.5
108 | C29U G38C A43U U53G G63C | ≤ 0.5
109 | C29U C46G | 1.02
110 | C29U A40U A57G U64C | ≤ 0.5
111 | C29U C30U C61A | ≤ 0.5
112 | C29U G38A G48C C66U | ≤ 0.5
113 | C30A C49A C61U | ≤ 0.5
114 | C29U G48C G52A | 0.591
115 | C30A G52C A69C | ≤ 0.5
116 | C30A A69U | 0.963
117 | C29U G41A | 0.731
118 | C29U G51C C55U | ≤ 0.5
119 | C30A C31U A45C C55G C60A | ≤ 0.5
120 | C30A A43U A65U | 0.608

Row | Variant | yeast fitness
121 | C30A G51A G52A U53C G56A C61G | ≤ 0.5
122 | C30G A40G | 0.605
123 | C30G A40C | 0.595
124 | C30A U53A | 0.618
125 | C30A A57U C61A A69G | ≤ 0.5
126 | C29U A40C G56C C61G C62G G68C | ≤ 0.5
127 | C30A G44C | 0.795
128 | C30A G67A | 0.822
129 | C30A A70U | 1.02
130 | C30A A70G | 0.983
131 | C29U A42U U64C C66U A69U | ≤ 0.5
132 | C30A G58C | 1
133 | C29U C49A G68C | 0.584
134 | C29U A37G | 0.729
135 | C29U A37U | 0.734
136 | C29U C33A G63C A65C C66A | ≤ 0.5
137 | C29U A70U | 0.827
138 | C29U G44C G68A | 0.57
139 | C30A C46G G51A | 0.593
140 | C29U U47A A65C | ≤ 0.5
141 | C29U C31U G67U | 0.593
142 | C29U A37G A65U | ≤ 0.5
143 | C30G A40G A45G G52C A57C C60U A70C | ≤ 0.5
144 | C30A A45U | 0.997

Row | Variant | yeast fitness
145 | C30A A45G | 0.896
146 | C30A U47C C66U A70U | ≤ 0.5
147 | C30G A37U | 0.615
148 | C30G A37C | 0.673
149 | C30G A37G | 0.513
150 | C30A A36G | 0.819
151 | C30A C34A C49U | ≤ 0.5
152 | C30A G41C A69C | 0.598
153 | C30A A43C A65G | 0.97
154 | C29U G44A | 0.818
155 | C30A G38A | 0.783
156 | C29U U59G C66U | 0.732
157 | C30A U35A A42G A43C | ≤ 0.5
158 | C30G A36U C49G U53C G58C G67A A70U | ≤ 0.5
159 | C30A U47C C61A A65C | ≤ 0.5
160 | C30A A40U | 0.819
161 | C30A A40G | 0.979
162 | C30A G68C | 0.823
163 | C30A G68A | 0.862
164 | C30A C33G A45U U59C | 0.543
165 | C29U C31A A69U | 0.627
166 | C29U C46U C66U | 0.63
167 | C30A A65G G67C | 0.526
